The species entered for assay [1] is Homo sapiens. Kind of assay: Inhibition of human plasma alpha-thrombin assessed as spectrozyme TH hydrolysis at 1 to 900 uM preincubated for 10 mins by spectrophotometric analysis relative to control. In kind it is cell-free. The essentials:
(§1)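 Human plasma α-thrombin (5 nM final) with inhibitor (1−900 μM final) in 20 mM Tris-HCl pH 7.4, 100 mM NaCl, 2.5 mM CaCl2, 0.1% PEG8000, PEG20000-coated cuvettes, 10 min. Spectrozyme TH then added (30 μM final). Initial rate from A405 increase. Residual activity fitted by logistic equation with floating Hill slope, Y0, YM to give IC50.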

Assay [2] in a line: (§2) Inhibition of human plasma alpha-thrombin assessed as spectrozyme TH hydrolysis preincubated for 10 mins by spectrophotometric analysis. In kind it is cell-free. A digest of the protocol: as §1
The species named for assay [3] is Homo sapiens. The assay is described as §2. In kind it is cell-free. A digest of the protocol: as §1
Assay [4] addresses Coagulation factor X (Homo sapiens) (UniProt P00742). Kind of assay: Inhibition of human factor 10a at 365 uM.
Another assay addresses Prothrombin (Homo sapiens, UniProt P00734). Description: Binding affinity to thrombin exosite-2 (unknown origin).
The species entered for assay [5] is Homo sapiens. Description: Binding affinity to human plasma alpha-thrombin exosite-2 using spectrozyme TH as substrate after overnight incubation at 25 degC by spectrophotometric analysis. In kind it is cell-free.

This note sets out measurements from ChEMBL document CHEMBL2396594, “Designing allosteric regulators of thrombin. Exosite 2 features multiple subsites that can be targeted by sulfated small molecules for inducing inhibition” (J Med Chem, 2013).

Activity calls are given as the source filed them. The calls are words filed in the database; no cut-off is given here. Where a SMILES comes first, the peptide text is derived from it. [ ]: non-standard residue; d: D form. pY = N[C@@H](Cc1ccc(OP(=O)(O)O)cc1)C(=O)O

Coagulation factor X (Homo sapiens), sequence (P00742 41-179 limits assumed): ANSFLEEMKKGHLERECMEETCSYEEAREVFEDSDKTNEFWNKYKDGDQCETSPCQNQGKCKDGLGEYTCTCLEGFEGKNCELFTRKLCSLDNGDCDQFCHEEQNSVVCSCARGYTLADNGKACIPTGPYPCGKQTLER
Coagulation factor X (Homo sapiens), sequence (P00742 235-488 limits assumed): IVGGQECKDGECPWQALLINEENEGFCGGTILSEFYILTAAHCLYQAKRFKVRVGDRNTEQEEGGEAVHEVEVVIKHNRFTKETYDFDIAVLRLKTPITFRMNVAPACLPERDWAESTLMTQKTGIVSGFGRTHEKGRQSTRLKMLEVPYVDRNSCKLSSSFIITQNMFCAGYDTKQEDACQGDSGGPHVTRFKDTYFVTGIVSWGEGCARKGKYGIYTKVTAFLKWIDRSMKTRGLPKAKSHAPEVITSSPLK

For `CCOC(=O)c1c(C)oc2cc(OC)c(OCc3oc4cc(OC)c(OCc5oc6cc(OS(=O)(=O)O)c(OC)cc6c5C(=O)OCC)cc4c3C(=O)OCC)cc12`, the Efficacy in the assay listed under Homo sapiens [1] amounted to 91%. Moreover, the IC50 in assay [2] (read-out: IC50) is 154 µM; in assay [2] (read-out: pIC50 (converted)), 155 µM.
As to `N=C(N)NCCC[C@H](NC(=O)[C@@H]1CCCN1C(=O)[C@H](N)Cc1ccccc1)C(=O)CCl`, the inhibition result in the assay listed under Homo sapiens [3] was “Active”.
Regarding `CCOC(=O)c1c(C)oc2cc(OC)c(OCc3oc4cc(OC)c(OCc5oc6cc(OC(C)C)c(OS(=O)(=O)O)cc6c5C(=O)OCC)cc4c3C(=O)OCC)cc12`, in the assay listed under Homo sapiens [1], the Efficacy came out at 26%. In addition, the inhibition result in assay [4] was “inactive”. Besides, the IC50 in assay [2] (read-out: IC50) is 99 µM; in assay [2] (read-out: pIC50 (converted)) it was 100 µM.
For the molecule `C=CCOC(=O)c1c(C)oc2cc(OC)c(OCc3oc4cc(OC)c(OCc5oc6cc(OC)c(OS(=O)(=O)O)cc6c5C(=O)OCC)cc4c3C(=O)OCC)cc12`, the Efficacy in the assay listed under Homo sapiens [1] came out at 53%. The IC50 in assay [2] (read-out: IC50) is 31 µM; in assay [2] (read-out: pIC50 (converted)) it was 30.9 µM.
Take `CCOC(=O)c1c(C)oc2cc(OC)c(OCc3oc4cc(OC)c(OCc5oc6cc(OC)c(OS(=O)(=O)O)cc6c5C(=O)OC(C)(C)C)cc4c3C(=O)OCC)cc12`: the Efficacy in the assay filed under Homo sapiens [1] is 94%. In assay [4], the inhibition entry was “inactive”. The figures for the IC50 in assay [2] (read-out: IC50) and in assay [2] (read-out: pIC50 (converted)) were 165 µM and 166 µM, respectively.
As for `CC(C)C[C@H](NC(=O)[C@H](CC(=O)O)NC(=O)[C@H](CC(=O)O)NC(=O)[C@H](CCC(=O)O)NC(=O)[C@@H]1CCCN1C(=O)[C@H](Cc1ccc(OP(=O)(O)O)cc1)NC(=O)[C@H](CC(C)C)NC(=O)[C@H](CO)NC(=O)[C@H](CC(=O)O)NC(=O)[C@H](Cc1ccc(OP(=O)(O)O)cc1)NC(=O)[C@H](CCC(=O)O)NC(=O)[C@@H](NC(=O)[C@H](CCC(=O)O)NC(=O)[C@H](C)NC(=O)[C@@H]1CCCN1C(=O)[C@H](Cc1cnc[nH]1)NC(=O)[C@H](CCC(=O)O)NC(=O)[C@@H]1CCCN1C(=O)[C@H](CCCNC(=N)N)NC(=O)[C@@H](N)C(C)C)[C@@H](C)O)C(=O)O` (H-VRPEHPAETE[pY]DSL[pY]PEDDL-OH), at Prothrombin, the K is 0.6 µM.
`CCOC(=O)c1c(C)oc2cc(OC)c(OCc3oc4cc(OC)c(OCc5oc6cc(OC)c(OCc7oc8cc(OC)c(OS(=O)(=O)O)cc8c7C(=O)OCC)cc6c5C(=O)OCC)cc4c3C(=O)OCC)cc12`: the IC50 in assay [2] (read-out: IC50) and in assay [2] (read-out: pIC50 (converted)) was 158 µM throughout.
With `CCOC(=O)c1c(C)oc2cc(OC)c(OCc3oc4cc(OC)c(OCc5oc6cc(OCC)c(OS(=O)(=O)O)cc6c5C(=O)OCC)cc4c3C(=O)OCC)cc12`, the Efficacy in the assay filed under Homo sapiens [1] is 43%. Also, the inhibition result in assay [4] is “inactive”. Also, the IC50 in assay [2] (read-out: IC50) was 5.8 µM; in assay [2] (read-out: pIC50 (converted)), 5.89 µM.
`CCOC(=O)c1c(C)oc2cc(OC)c(OCc3oc4cc(OC)c(OCc5oc6cc(OC)c(OS(=O)(=O)O)cc6c5C(=O)OC)cc4c3C(=O)OCC)cc12`: the Efficacy in the assay listed under Homo sapiens [1] is 39%. Besides, the inhibition entry in assay [4] was “inactive”. The IC50 in assay [2] (read-out: IC50) was 2 µM; in assay [2] (read-out: pIC50 (converted)), 2.04 µM.
For the molecule `CCOC(=O)c1c(COc2cc3c(C(=O)OCC)c(COc4cc5c(C(=O)O)c(C)oc5cc4OC)oc3cc2OC)oc2cc(OC)c(O)cc12`, the inhibition entry in assay [4] was “inactive”. The IC50 in assay [2] (read-out: IC50) was over 500 µM.
Take `CCOC(=O)c1c(COc2cc3c(C(=O)O)c(C)oc3cc2OC)oc2cc(OC)c(OCc3oc4cc(OC)c(OS(=O)(=O)O)cc4c3C(=O)OCC)cc12`: the Efficacy in the assay filed under Homo sapiens [1] was 49%. Further, the inhibition result in assay [4] was “inactive”. Moreover, the figures for the IC50 in assay [2] (read-out: IC50) and in assay [2] (read-out: pIC50 (converted)) were 66 µM and 66.1 µM, respectively.
Turning to `O=C(O)C1=C[C@H](O)[C@@H](OS(=O)(=O)O)[C@H](O[C@H]2[C@H](O)[C@@H](NS(=O)(=O)O)[C@@H](O[C@H]3[C@H](O)[C@@H](OS(=O)(=O)O)[C@H](O[C@H]4[C@H](O)[C@@H](NS(=O)(=O)O)[C@@H](O[C@H]5[C@H](O)[C@@H](OS(=O)(=O)O)[C@H](O[C@H]6[C@H](O)[C@@H](NS(=O)(=O)O)[C@@H](O[C@H]7[C@H](O)[C@@H](OS(=O)(=O)O)[C@H](O[C@H]8[C@H](O)[C@@H](NS(=O)(=O)O)[C@@H](O)O[C@@H]8COS(=O)(=O)O)O[C@H]7COS(=O)(=O)O)O[C@@H]6COS(=O)(=O)O)O[C@H]5COS(=O)(=O)O)O[C@@H]4COS(=O)(=O)O)O[C@H]3COS(=O)(=O)O)O[C@@H]2COS(=O)(=O)O)O1`, the K in the assay filed under Homo sapiens [5] was 2.7 µM.
Take `CCOC(=O)c1c(C)oc2cc(OC)c(OCc3oc4cc(OC)c(OCc5oc6cc(OC)c(OS(=O)(=O)O)cc6c5C(=O)OCCOC)cc4c3C(=O)OCC)cc12`: in assay [4], the inhibition result was “inactive”. In assay [2] (read-out: IC50), the IC50 was over 500 µM.
With `CCOC(=O)c1c(C)oc2cc(OC)c(OCc3oc4cc(OC)c(OCc5oc6cc(OC)c(OCc7oc8cc(OC)c(OS(=O)(=O)C(C)(C)C)cc8c7C(=O)OCC)cc6c5C(=O)OCC)cc4c3C(=O)OCC)cc12`, the inhibition result in assay [4] was “inactive”.
